According to ChEMBL document CHEMBL4715736, “Identification of anticancer agents based on the thieno[2,3-b]pyridine and 1H-pyrazole molecular scaffolds” (2016):

Columns and labels:
Type in all cases: functional
NCI-H460 [1] = assay: Growth inhibition of human NCI-H460 cells assessed as cell growth at 0.01 uM incubated for 48 hrs by sulforhodamine B assay relative to control; conditions: read-out: Activity
COLO 205 [2] = assay: Growth inhibition of human COLO 205 cells assessed as cell growth at 0.01 uM incubated for 48 hrs by sulforhodamine B assay relative to control; conditions: read-out: Activity
Summary of the method: (§1)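 NCI Developmental Therapeutics Program NCI60 panel. Compounds that were active in the 10 µM one-dose screen went on to dose–response testing. Growth at each concentration is expressed relative to untreated control (100%). GI50 (concentration giving 50% of maximal inhibition of proliferation) and TGI (concentration giving total growth inhibition) were derived from the curves.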

SF-268 [3] = assay: Growth inhibition of human SF-268 cells assessed as cell growth at 0.01 uM incubated for 48 hrs by sulforhodamine B assay relative to control; conditions: read-out: Activity
OVCAR-4 = assay: Growth inhibition of human OVCAR-4 cells assessed as cell growth at 0.01 uM incubated for 48 hrs by sulforhodamine B assay relative to control; conditions: read-out: Activity
A498 = assay: Growth inhibition of human A498 cells assessed as cell growth at 0.01 uM incubated for 48 hrs by sulforhodamine B assay relative to control; conditions: read-out: Activity; summary of the method: as §1
A549 = assay: Growth inhibition of human A549/ATCC cells assessed as cell growth at 0.1 uM incubated for 48 hrs by sulforhodamine B assay relative to control; conditions: read-out: Activity; summary of the method: as §1
NCI-H226 = assay: Growth inhibition of human NCI-H226 cells assessed as cell growth at 0.1 uM incubated for 48 hrs by sulforhodamine B assay relative to control; conditions: read-out: Activity
COLO 205 [4] = assay: Growth inhibition of human COLO 205 cells assessed as cell growth at 0.1 uM incubated for 48 hrs by sulforhodamine B assay relative to control; conditions: read-out: Activity; summary of the method: as §1
SF-295 = assay: Growth inhibition of human SF-295 cells assessed as cell growth at 0.1 uM incubated for 48 hrs by sulforhodamine B assay relative to control; conditions: read-out: Activity
SK-MEL-28 = assay: Growth inhibition of human SK-MEL-28 cells assessed as cell growth at 0.1 uM incubated for 48 hrs by sulforhodamine B assay relative to control; conditions: read-out: Activity
OVCAR-5 [5] = assay: Growth inhibition of human OVCAR-5 cells assessed as cell growth at 0.1 uM incubated for 48 hrs by sulforhodamine B assay relative to control; conditions: read-out: Activity
OVCAR-8 = assay: Growth inhibition of human OVCAR-8 cells assessed as cell growth at 0.1 uM incubated for 48 hrs by sulforhodamine B assay relative to control; conditions: read-out: Activity
HOP-92 = assay: Growth inhibition of human HOP-92 cells assessed as cell growth at 1 uM incubated for 48 hrs by sulforhodamine B assay relative to control; conditions: read-out: Activity
HT-29 [6] = assay: Growth inhibition of human HT-29 cells assessed as cell growth at 1 uM incubated for 48 hrs by sulforhodamine B assay relative to control; conditions: read-out: Activity
KM12 = assay: Growth inhibition of human KM12 cells assessed as cell growth at 1 uM incubated for 48 hrs by sulforhodamine B assay relative to control; conditions: read-out: Activity
U-251 [7] = assay: Growth inhibition of human U-251 cells assessed as cell growth at 1 uM incubated for 48 hrs by sulforhodamine B assay relative to control; conditions: read-out: Activity
OVCAR-5 [8] = assay: Growth inhibition of human OVCAR-5 cells assessed as cell growth at 1 uM incubated for 48 hrs by sulforhodamine B assay relative to control; conditions: read-out: Activity
NCI/ADR-RES = assay: Growth inhibition of human NCI/ADR-RES cells assessed as cell growth at 1 uM incubated for 48 hrs by sulforhodamine B assay relative to control; conditions: read-out: Activity
SN12C = assay: Growth inhibition of human SN12C cells assessed as cell growth at 1 uM incubated for 48 hrs by sulforhodamine B assay relative to control; conditions: read-out: Activity
BT-549 = assay: Growth inhibition of human BT-549 cells assessed as cell growth at 1 uM incubated for 48 hrs by sulforhodamine B assay relative to control; conditions: read-out: Activity
NCI-H522 = assay: Growth inhibition of human NCI-H522 cells assessed as cell growth at 100 uM incubated for 48 hrs by sulforhodamine B assay relative to control; conditions: read-out: Activity
HCT-116 = assay: Growth inhibition of human HCT-116 cells assessed as cell growth at 100 uM incubated for 48 hrs by sulforhodamine B assay relative to control; conditions: read-out: Activity
U-251 [9] = assay: Growth inhibition of human U-251 cells assessed as cell growth at 100 uM incubated for 48 hrs by sulforhodamine B assay relative to control; conditions: read-out: Activity
LOX IMVI = assay: Growth inhibition of human LOX IMVI cells assessed as cell growth at 100 uM incubated for 48 hrs by sulforhodamine B assay relative to control; conditions: read-out: Activity
M14 = assay: Growth inhibition of human M14 cells assessed as cell growth at 100 uM incubated for 48 hrs by sulforhodamine B assay relative to control; conditions: read-out: Activity
MDA-MB-435 = assay: Growth inhibition of human MDA-MB-435 cells assessed as cell growth at 100 uM incubated for 48 hrs by sulforhodamine B assay relative to control; conditions: read-out: Activity
TK-10 = assay: Growth inhibition of human TK-10 cells assessed as cell growth at 100 uM incubated for 48 hrs by sulforhodamine B assay relative to control; conditions: read-out: Activity
RPMI-8226 = assay: Growth inhibition of human RPMI-8226 cells incubated for 48 hrs by sulforhodamine B assay
Summary of the method: (§2)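 NCI DTP 60-line human tumour panel. Dose-response curves were run only for ligands active in the initial 10 µM screen. GI50 (concentration giving 50% of maximal inhibition of proliferation) and TGI (concentration giving total growth inhibition) were derived from these curves.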

NCI-H460 [10] = assay: Growth inhibition of human NCI-H460 cells incubated for 48 hrs by sulforhodamine B assay
Summary of the method: (§3)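 NCI60 panel at the NCI Developmental Therapeutics Program. Only compounds active in the 10 µM screen went to dose-response testing. GI50, the concentration giving 50% of maximal inhibition of proliferation, and TGI, the concentration giving total growth inhibition, were derived from the dose-response curves.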

HCC 2998 = assay: Growth inhibition of human HCC 2998 cells incubated for 48 hrs by sulforhodamine B assay; conditions: for CC50: read-out: LC50 (the source's name)
HT-29 [11] = assay: Growth inhibition of human HT-29 cells incubated for 48 hrs by sulforhodamine B assay; summary of the method: as §3
SF-268 [12] = assay: Growth inhibition of human SF-268 cells incubated for 48 hrs by sulforhodamine B assay; summary of the method: as §2
U-251 [13] = assay: Growth inhibition of human U-251 cells incubated for 48 hrs by sulforhodamine B assay; summary of the method: as §2
OVCAR-3 = assay: Growth inhibition of human OVCAR-3 cells incubated for 48 hrs by sulforhodamine B assay; conditions: for CC50: read-out: LC50 (the source's name); summary of the method: as §2
SR = assay: Growth inhibition of human SR cells incubated for 48 hrs by sulforhodamine B assay; summary of the method: as §2

## Cc1cccc(NC(=O)c2sc3nc4c(cc3c2N)C(=O)CCC4)c1
NCI-H460 [1]
  growth at 0.01 µM: 104%
COLO 205 [2]
  growth at 0.01 µM: 92%
SF-268 [3]
  growth at 0.01 µM: 99%
OVCAR-4
  growth at 0.01 µM: 90%
A498
  growth at 0.01 µM: 68%
A549
  growth at 0.1 µM: 78%
NCI-H226
  growth at 0.1 µM: 94%
COLO 205 [4]
  growth at 0.1 µM: 78%
SF-295
  growth at 0.1 µM: 60%
SK-MEL-28
  growth at 0.1 µM: 66%
OVCAR-5 [5]
  growth at 0.1 µM: 86%
OVCAR-8
  growth at 0.1 µM: 98%
HOP-92
  growth at 1 µM: 50%
HT-29 [6]
  growth at 1 µM: 2%
KM12
  growth at 1 µM: 19%
U-251 [7]
  growth at 1 µM: 17%
OVCAR-5 [8]
  growth at 1 µM: 44%
NCI/ADR-RES
  growth at 1 µM: 15%
SN12C
  growth at 1 µM: 42%
BT-549
  growth at 1 µM: 46%
NCI-H522
  growth at 100 µM: -27%
HCT-116
  growth at 100 µM: 10%
U-251 [9]
  growth at 100 µM: -43%
LOX IMVI
  growth at 100 µM: -75%
M14
  growth at 100 µM: -48%
MDA-MB-435
  growth at 100 µM: -64%
TK-10
  growth at 100 µM: -23%
RPMI-8226
  GI50: 570 nM
  LC50: > 100 µM
  TGI: > 100 µM
NCI-H460 [10]
  GI50: 286 nM
  LC50: > 100 µM
  TGI: ≥ 100 µM
HCC 2998
  GI50: 383 nM
  TGI: > 100 µM
  CC50: > 100 µM
HT-29 [11]
  GI50: 199 nM
  LC50: ≥ 100 µM
  TGI: ≥ 100 µM
SF-268 [12]
  GI50: 1540 nM
  LC50 (concentration killing 50% of cells): > 100 µM
  TGI: > 100 µM
U-251 [13]
  GI50: 261 nM
  LC50 (concentration killing 50% of cells): ≥ 100 µM
  TGI: ≥ 100 µM
OVCAR-3
  GI50: 256 nM
  TGI: 1.66 µM
  CC50: ≥ 100 µM

## CN1CCc2nc3sc(C(N)=O)c(N)c3c(-c3cccs3)c2C1
NCI-H460 [1]
  growth at 0.01 µM: 109%
COLO 205 [2]
  growth at 0.01 µM: 105%
SF-268 [3]
  growth at 0.01 µM: 106%
OVCAR-4
  growth at 0.01 µM: 110%
A498
  growth at 0.01 µM: 97%
A549
  growth at 0.1 µM: 95%
NCI-H226
  growth at 0.1 µM: 89%
COLO 205 [4]
  growth at 0.1 µM: 103%
SF-295
  growth at 0.1 µM: 103%
SK-MEL-28
  growth at 0.1 µM: 103%
OVCAR-8
  growth at 0.1 µM: 96%
HOP-92
  growth at 1 µM: 104%
HT-29 [6]
  growth at 1 µM: 91%
KM12
  growth at 1 µM: 82%
U-251 [7]
  growth at 1 µM: 90%
NCI/ADR-RES
  growth at 1 µM: 91%
SN12C
  growth at 1 µM: 80%
BT-549
  growth at 1 µM: 92%
NCI-H522
  growth at 100 µM: -26%
HCT-116
  growth at 100 µM: 3%
U-251 [9]
  growth at 100 µM: 7%
LOX IMVI
  growth at 100 µM: 2%
M14
  growth at 100 µM: -27%
MDA-MB-435
  growth at 100 µM: 3%
TK-10
  growth at 100 µM: -6%
RPMI-8226
  GI50: 4410 nM
  LC50: > 100 µM
  TGI: > 100 µM
SR
  GI50: 1800 nM
  LC50: > 100 µM
  TGI: 7.31 µM
NCI-H460 [10]
  GI50: 3710 nM
  LC50: > 100 µM
  TGI: > 100 µM
HCC 2998
  GI50: 3540 nM
  TGI: 20.9 µM
  CC50: > 100 µM
HT-29 [11]
  GI50: 3110 nM
  LC50: > 100 µM
  TGI: 70.9 µM
SF-268 [12]
  GI50: 3850 nM
  LC50 (concentration killing 50% of cells): > 100 µM
  TGI: > 100 µM
U-251 [13]
  GI50: 3180 nM
  LC50 (concentration killing 50% of cells): > 100 µM
  TGI: > 100 µM
OVCAR-3
  GI50: 2160 nM
  TGI: 6.23 µM
  CC50: > 100 µM
